CHOP inhibitor: inhibitors of CHOP induction in ER stress response. CHO-K1 CHOP-promoter luciferase, tunicamycin-induced, 15-18 h. inhibition, % at 10 µM. actives 3.8% (n = 220,000). AID 2732;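 active = compounds that reduced the stress-induced luciferase reporter signal by more than about 70% of percent inhibition, limit read from the data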;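 also: 0% = tunicamycin plus vehicle and 100% = wells without tunicamycin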
Rad51 HR inh: blocks human Rad51 in homologous recombination. hRad51 DNA strand exchange, fluorescence dequenching. inhibition, % at 10 µM. actives 0.085% (n = 200,000). AID 1385;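 active = inhibition above 40% at the single screening dose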;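 also: 0% = DMSO control wells and 100% = blanks with heterologous ssDNA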
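material = hRad51 filaments on single-stranded DNA | reagent = Donor/quencher-labelled 47-bp dsDNA substrate | compound = 10 µM final, single point | schedule = strand-exchange reaction 15 min at room temperature | measured by = fluorescein emission 520 nm, excitation 485 nm | read-out basis = % inhibition versus plate control and blank means | benchmarks = plate controls and plate blanks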
Wee1 stabilizer: blocks degradation of human Wee1 kinase. reporter increase, % at 5 µM. actives 1.2% (n = 220,000). P30291. HeLa Luc-Wee1K328M stability, luciferase luminescence; 100% = proteasome inhibitor MG132 effect;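 active = activation above the mean of all tested compounds plus 3 SD, set per screening run, cut at about 8.8% in these data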;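 also: cells exposed to compound for 20 h before luminescence read; 0% = DMSO alone and 100% = MG132 at 30 µM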
L major viab: reduces viability of Leishmania major promastigotes; actives 9% (n = 200,000); inhibition, % at 10 µM; resazurin fluorescence viability;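 also: promastigotes grown with compound for 44 hours at 28 °C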
Arbovirus inh: arbovirus infection inhibition; arbovirus infection cell-based antiviral screen; inhibition, % at 10 µM; actives 0.37% (n = 200,000); AID 1251; in the data active = inhibition above about 30%
PKD1 inh: inhibitors of human PKD1 kinase; PKD1 kinase fluorescence polarization assay; inhibition, % (no concentration beside the values); actives 0.056% (n = 200,000); AID 797
* hit, by the source's call; x = no result given. In the library only some 12% were active in any assay of this set; here they are far more common. Rule as the data show it, unless noted: active = inhibition above about 50%; inactive = the rest.

SMILES	CHOP inhibitor	Rad51 HR inh	Wee1 stabilizer	L major viab	Arbovirus inh	PKD1 inh
CN1CCC(N(C)CC(C)(C)NS(=O)(=O)c2ccccc2)CC1	-2.6	-6.7	0.0	x	x	x
CCNc1nc(NCC)nc(N/N=C/c2ccc(Br)cc2)n1	23.1	-1.2	-1.5	50.4*	-5.8	-5.8
COc1cccc(CN(Cc2ccco2)S(=O)(=O)c2ccc(S(=O)(=O)NCc3ccccc3)cc2)c1OC	19.2	-4.9	-0.2	97.5*	-7.6	-3.5
NC(=S)N/N=C/c1coc2c(ccc3ccccc32)c1=O	-3.9	4.0	3.1	-7.1	11.0	-13.9
CCN(CC)CCCOC(=O)C(c1ccccc1)c1ccccc1	17.2	2.0	0.2	86.3*	0.2	-3.1
CCSc1nnc(NC(=O)c2ccccc2)s1	-155.0	x	1.6	-4.1	8.0	-6.5
CCOc1ccccc1NC(=O)C(OC(=O)c1cc(C)oc1C)c1ccccc1 (configuration not stated)	46.1	12.9	2.8	85.4*	-5.0	-0.6
COC(=O)CSc1nc(C)c(C(C)=O)cc1C#N	13.9	1.6	0.7	-3.2	-3.3	-7.2
CCOC(=O)c1cnc2c(-c3ccc(Cl)cc3)cnn2c1C	-47.6	-1.6	-2.1	3.7	-3.8	2.1
COc1cc(/C=C2\SC(=S)N(Nc3ccccc3)C2=O)cc(OC)c1OC	38.0	1.3	1.3	-8.2	-21.0	-7.5
Cc1nn(-c2ccccc2)c(C)c1/C=N/NC(=O)CSc1nc2ccccc2c(=O)n1-c1ccc(Br)cc1	85.2*	7.9	-2.0	1.9	-12.2	1.2
CCOC(=O)c1c(NC(=O)CSc2nnc(C)o2)sc(C)c1C	15.2	23.0	9.8*	x	x	x
O=C1NC(Cc2c[nH]c3ccccc23)C(=O)N1Cc1cccc2ccccc12 (configuration not stated)	54.4	4.4	-3.0	34.4	8.2	-4.7
CCSc1ccc2cc(OC)ccc2[n+]1CC	4.1	-36.4	-3.3	83.7*	-5.2	-6.2
COc1cccc(C(=O)/C=C/Nc2ccc(S(=O)(=O)Nc3cccc(C(C)=O)c3)cc2)c1	61.3	-4.0	0.3	82.1*	14.5	-15.4
CC(c1ccccc1)N1C(=O)NC(NC(=O)C(C)(C)C)(C(F)(F)F)C1=O (configuration not stated)	11.8	0.8	1.6	51.7*	-8.8	0.9
O=C(CCCN1C(=O)/C(=C/c2ccccc2Cl)SC1=S)NNC(=O)c1ccc(Cl)cc1	92.5*	5.5	3.0	x	x	x
CC1=NN(c2nc(-c3ccc(Cl)cc3)cs2)C(=O)C1	10.0	0.1	-1.4	35.2	42.2*	-4.5
COc1ccc(/C=N/NC(=S)Nc2ccccc2)cc1COc1ccc(F)cc1F	7.8	-3.2	-2.5	54.5*	3.2	-10.7
CC1(C)Cc2c(cnn2-c2ccccc2)-c2c1c1ccccc1n2CC(O)CBr (configuration not stated)	95.4*	15.8	3.5	32.5	-16.7	-3.1
O=C1O[C@@H]([C@H](O)CO)C(O)=C1O	x	5.5	x	x	x	x
Cc1noc(C)c1COC(=O)c1ccccc1NC(=O)c1ccco1	47.7	x	-0.8	-4.8	-1.7	-6.2
Cc1cc(N/N=C/c2ccccc2)nc(NCc2ccccc2)n1	43.9	8.2	2.0	87.7*	16.0	3.4
S=C(c1ccc(-c2cc(Cl)ccc2Cl)o1)N1CCOCC1	70.2*	-1.8	-3.5	-8.1	2.8	-9.4
COC(=O)c1ccccc1NC(=O)c1cc(-c2cccs2)on1	74.8*	-6.0	0.7	-4.0	-3.2	26.7
SMILES	CHOP inhibitor	Rad51 HR inh	Wee1 stabilizer	L major viab	Arbovirus inh	PKD1 inh
Cc1ccc(C)c(NS(=O)(=O)c2cc(C(=O)NCCC3=CCCCC3)ccc2C)c1	46.6	5.2	4.9	24.9	-1.4	-1.1
CCOC(=O)c1sc(Nc2nc3cc4c(cc3s2)OCO4)cc1C	98.1*	-3.0	6.3	2.3	-6.3	-5.3
CC(C)N(Cc1ccccc1)CC(O)COc1ccc(S(=O)(=O)N2CCOCC2)cc1Cl (configuration not stated)	10.5	2.0	-1.7	100.0*	-0.6	-1.8
CC(=O)Nc1ccc(C(=O)OCC(=O)c2ccc(C)c([N+](=O)[O-])c2)cc1	33.9	x	-1.1	57.7*	3.6	-4.5
COc1ccccc1N1CCN(S(=O)(=O)c2c(C)[nH]c(=O)[nH]c2=O)CC1	4.8	x	0.9	-1.3	2.3	2.3
COc1ccc(CNC(=O)C2=CCN(S(=O)(=O)c3ccc(C)cc3)CC2)cc1	1.1	x	3.2	x	x	x
CCN1C(=O)C(CC(=O)Nc2ccccc2)S/C1=N\c1ccccn1 (configuration not stated)	10.8	1.4	-0.6	-3.2	-2.3	0.0
COCCCNC(=O)c1ccc(N2CCCC2)c(NS(=O)(=O)c2ccc(C)cc2)c1	3.4	-11.1	1.9	4.3	-1.2	-4.3
COCCn1c(=NC(=O)C(C)(C)C)sc2cc([N+](=O)[O-])ccc21	67.9	x	0.9	-1.5	-5.8	-7.3
COc1ccc(-c2cc(C(=O)OCC(=O)c3ccc(C)c([N+](=O)[O-])c3)c3ccccc3n2)cc1	39.0	3.6	-3.7	-4.5	-17.7	1.6
COC(=O)c1ccc(NC(=O)c2ccccc2NS(C)(=O)=O)cc1	9.3	-6.0	-2.1	-5.7	51.5*	-4.6
COc1cccc(-n2nnnc2SCC(=O)Nc2nc3c(s2)CCCC3)c1	9.0	-12.3	-2.0	16.0	2.5	-11.4
COc1cc2c(cc1OC)[C@@H](c1ccccc1)CN(C)CC2	39.5	x	x	x	x	x
Cc1c(-c2ccn[nH]2)cc(NC(=O)c2ccc(Cl)cc2)c(=O)n1N	2.3	-7.7	-1.8	-3.1	-8.2	1.1
O=C(c1cc2sccc2n1Cc1ccc(F)cc1)N1CCCc2ccccc21	27.1	-3.5	2.9	78.0*	5.5	-1.1
CC(C)C(NC(=O)c1ccc(C(C)(C)C)cc1)C(=O)OCC(=O)NC(=O)Cc1ccccc1 (configuration not stated)	4.7	-11.9	4.4	50.2*	-0.8	0.4
Cc1cc(/C=C(\C#N)C(=O)NCc2ccco2)c(C)n1-c1cccnc1	-7.4	2.7	0.5	x	x	x
COc1ccc(NC(=O)Cn2nnc(C(=O)NCCc3ccc(OC)c(OC)c3)c2N)c(OC)c1	16.8	4.8	-0.2	-5.9	8.5	-7.7
NC(=S)N/N=C/c1ccc(-c2ccc([N+](=O)[O-])cc2)o1	22.6	-56.3	-2.5	13.4	0.8	-1.2
O=C(N/N=C/c1ccc(OC(F)F)cc1OC(F)F)NC1CCCCC1	90.9*	4.9	-0.8	40.2	-6.9	-6.3
CC(=O)O[C@H]1CC[C@H]2[C@@H]3CCc4cc(O)ccc4[C@H]3CC[C@]12C	75.9*	7.0	-2.0	-5.3	-8.7	-7.9
O=C(CNC(=O)c1cccc(F)c1)N/N=C/c1cc(Br)ccc1OCc1ccccc1	49.5	2.8	-0.8	51.1*	-2.8	1.2
COc1cc(-c2nnc(CSc3nnc(Nc4ccc(Oc5ccccc5)cc4)s3)o2)cc(OC)c1OC	19.9	-6.4	0.2	77.5*	15.9	1.1
O=C1OCC/C1=C\OCCCO/C=C1\CCOC1=O	1.4	11.6	-0.9	x	x	x
O=C(N/N=C1\CCCc2ccccc21)c1cccc([N+](=O)[O-])c1	33.1	x	2.2	-0.5	-11.2	6.3

Screening data (PubChem BioAssay)
